Assay results published in ChEMBL document CHEMBL3792365, “Dioxol and dihydrodioxin analogs of 2- and 3-phenylacetonitriles as potent anti-cancer agents with nanomolar activity against a variety of human cancer cells” (2016).

Experiments:
Assay type in all cases: functional
[1] = Growth inhibition of human HCT116 cells after 48 hrs by sulforhodamine B assay; settings: HCT-116, 48 h
How it was run: (§1)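 Five-dose testing against a 60-line human tumor cell panel. GI50 is the drug concentration giving a 50% reduction in net protein increase relative to untreated control cells.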

[2] = Growth inhibition of human OVCAR3 cells at 10 uM after 48 hrs by sulforhodamine B assay; settings: OVCAR-3, 48 h, values are per cent of control
[3] = Growth inhibition of human HL-60(TB) cells at 10 uM after 48 hrs by sulforhodamine B assay; settings: HL-60, 48 h, values are per cent of control
MCF7 = assay: Growth inhibition of human MCF7 cells at 10 uM after 48 hrs by sulforhodamine B assay; settings: MCF7, 48 h, values are per cent of control
786-0 = assay: Growth inhibition of human 786-0 cells at 10 uM after 48 hrs by sulforhodamine B assay; settings: 786-0, 48 h, values are per cent of control
SK-MEL-5 [4] = assay: Growth inhibition of human SK-MEL-5 cells at 10 uM after 48 hrs by sulforhodamine B assay; settings: SK-MEL-5, 48 h, values are per cent of control
SK-MEL-5 [5] = assay: Growth inhibition of human SK-MEL-5 cells after 48 hrs by sulforhodamine B assay; settings: SK-MEL-5, 48 h
How it was run: (§2)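 Five-dose concentration series run across a panel of 60 human tumour cell lines. GI50 is taken as the drug concentration giving a 50% reduction in net protein increase relative to untreated control cells.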

[6] = Growth inhibition of human IGROV1 cells after 48 hrs by sulforhodamine B assay; settings: IGROV-1, 48 h; how it was run: as §1
[7] = Growth inhibition of human NCI-ADR-RES cells at 10 uM after 48 hrs by sulforhodamine B assay; settings: values are per cent of control
MDA-MB-231 = assay: Growth inhibition of human MDA-MB-231 cells after 48 hrs by sulforhodamine B assay; settings: MDA-MB-231, 48 h; how it was run: as §1
[8] = Growth inhibition of human SF295 cells after 48 hrs by sulforhodamine B assay; settings: SF-295, 48 h; how it was run: as §2
U-251 = assay: Growth inhibition of human U251 cells after 48 hrs by sulforhodamine B assay; settings: U-251, 48 h; how it was run: as §2
[9] = Growth inhibition of human UACC257 cells at 10 uM after 48 hrs by sulforhodamine B assay; settings: UACC-257, 48 h, values are per cent of control
[10] = Growth inhibition of human SF539 cells after 48 hrs by sulforhodamine B assay; settings: SF-539, 48 h; how it was run: as §2
[11] = Growth inhibition of human HL-60(TB) cells after 48 hrs by sulforhodamine B assay; settings: HL-60, 48 h
How it was run: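 Five-dose study across the 60-cell human tumour panel. GI50 is the drug concentration giving a 50% reduction in net protein increase relative to control cells.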

[12] = Growth inhibition of human RXF393 cells at 10 uM after 48 hrs by sulforhodamine B assay; settings: RXF 393, 48 h, values are per cent of control
NCI-H522 = assay: Growth inhibition of human NCI-H522 cells after 48 hrs by sulforhodamine B assay; settings: NCI-H522, 48 h; how it was run: as §2
MDA-MB-435 = assay: Growth inhibition of human MDA-MB-435 cells after 48 hrs by sulforhodamine B assay; settings: MDA-MB-435, 48 h; how it was run: as §1
[13] = Growth inhibition of human UACC62 cells after 48 hrs by sulforhodamine B assay; settings: UACC-62, 48 h
How it was run: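 Five-dose testing across the 60-line human tumour cell panel. GI50 is the drug concentration that gives a 50% reduction in net protein increase relative to control cells.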

[14] = Growth inhibition of human OVCAR3 cells after 48 hrs by sulforhodamine B assay; settings: OVCAR-3, 48 h; how it was run: as §2
SK-MEL-28 = assay: Growth inhibition of human SK-MEL-28 cells after 48 hrs by sulforhodamine B assay; settings: SK-MEL-28, 48 h; how it was run: as §2
[15] = Growth inhibition of human SNB75 cells after 48 hrs by sulforhodamine B assay; settings: SNB-75, 48 h; how it was run: as §2
[16] = Growth inhibition of human OVCAR8 cells at 10 uM after 48 hrs by sulforhodamine B assay; settings: OVCAR-8, 48 h, values are per cent of control
[17] = Growth inhibition of human RPMI8226 cells at 10 uM after 48 hrs by sulforhodamine B assay; settings: RPMI-8226, 48 h, values are per cent of control
[18] = Growth inhibition of human PC3 cells after 48 hrs by sulforhodamine B assay; settings: PC-3, 48 h; how it was run: as §2
[19] = Growth inhibition of human NCI-ADR-RES cells after 48 hrs by sulforhodamine B assay; how it was run: as §2
[20] = Growth inhibition of human HCC2998 cells after 48 hrs by sulforhodamine B assay; settings: HCC 2998, 48 h; how it was run: as §1
[21] = Growth inhibition of human PC3 cells at 10 uM after 48 hrs by sulforhodamine B assay; settings: PC-3, 48 h, values are per cent of control
ACHN = assay: Growth inhibition of human ACHN cells at 10 uM after 48 hrs by sulforhodamine B assay; settings: values are per cent of control
[22] = Growth inhibition of human SKOV3 cells after 48 hrs by sulforhodamine B assay; settings: SK-OV-3, 48 h; how it was run: as §2
CCRF-CEM [23] = assay: Growth inhibition of human CCRF-CEM cells at 10 uM after 48 hrs by sulforhodamine B assay; settings: values are per cent of control
SK-MEL-2 = assay: Growth inhibition of human SK-MEL-2 cells after 48 hrs by sulforhodamine B assay; settings: SK-MEL-2, 48 h; how it was run: as §2
Malme-3M = assay: Growth inhibition of human MALME-3M cells at 10 uM after 48 hrs by sulforhodamine B assay; settings: values are per cent of control
M14 = assay: Growth inhibition of human M14 cells after 48 hrs by sulforhodamine B assay; settings: M14, 48 h; how it was run: as §1
SR = assay: Growth inhibition of human SR cells at 10 uM after 48 hrs by sulforhodamine B assay; settings: values are per cent of control
CCRF-CEM [24] = assay: Growth inhibition of human CCRF-CEM cells after 48 hrs by sulforhodamine B assay; how it was run: as §1
[25] = Growth inhibition of human HOP92 cells after 48 hrs by sulforhodamine B assay; settings: HOP-92, 48 h; how it was run: as §1
[26] = Growth inhibition of human SKOV3 cells at 10 uM after 48 hrs by sulforhodamine B assay; settings: SK-OV-3, 48 h, values are per cent of control
[27] = Growth inhibition of human HCT15 cells at 10 uM after 48 hrs by sulforhodamine B assay; settings: HCT-15, 48 h, values are per cent of control
A549 = assay: Growth inhibition of human A549/ATCC cells after 48 hrs by sulforhodamine B assay; settings: A549, 48 h; how it was run: as §1
[28] = Growth inhibition of human COLO205 cells after 48 hrs by sulforhodamine B assay; settings: COLO 205, 48 h; how it was run: as §1
[29] = Growth inhibition of human MOLT4 cells at 10 uM after 48 hrs by sulforhodamine B assay; settings: MOLT-4, 48 h, values are per cent of control
[30] = Growth inhibition of human HOP92 cells at 10 uM after 48 hrs by sulforhodamine B assay; settings: HOP-92, 48 h, values are per cent of control

Question: What does the source list for COc1ccc(/C=C(\C#N)c2ccc3c(c2)OCO3)c2ccccc12?
Answer: GI50 [1]: 2.41 µM; growth, % of control at 10 µM [2]: -21.2%; growth, % of control at 10 µM [3]: 7.8%; growth, % of control at 10 µM (MCF7): 12.1%; growth, % of control at 10 µM (786-0): 40.2%; growth, % of control at 10 µM (SK-MEL-5 [4]): 19.1%; GI50 (SK-MEL-5 [5]): 1.52 µM; GI50 [6]: 4.07 µM; growth, % of control at 10 µM [7]: 10.5%; GI50 (MDA-MB-231): 2.43 µM; GI50 [8]: 1.91 µM; GI50 (U-251): 2.71 µM; growth, % of control at 10 µM [9]: 41%; GI50 [10]: 1.58 µM; GI50 [11]: 1.57 µM; growth, % of control at 10 µM [12]: -17.7%; GI50 (NCI-H522): 2.37 µM; GI50 (MDA-MB-435): 0.31 µM; GI50 [13]: 1.51 µM; GI50 [14]: 3.04 µM; GI50 (SK-MEL-28): 4.52 µM; GI50 [15]: 1.14 µM; growth, % of control at 10 µM [16]: 29%; growth, % of control at 10 µM [17]: 5.3%; GI50 [18]: 3.04 µM; GI50 [19]: 1.65 µM; GI50 [20]: 5.42 µM; growth, % of control at 10 µM [21]: 36.1%; growth, % of control at 10 µM (ACHN): 44.7%; GI50 [22]: 2.35 µM; growth, % of control at 10 µM (CCRF-CEM [23]): 21.6%; GI50 (SK-MEL-2): 2.9 µM; growth, % of control at 10 µM (Malme-3M): 37.9%; GI50 (M14): 1.68 µM; growth, % of control at 10 µM (SR): 18.4%; GI50 (CCRF-CEM [24]): 1.91 µM; GI50 [25]: 12 µM; growth, % of control at 10 µM [26]: 26.9%; growth, % of control at 10 µM [27]: 21.4%; GI50 (A549): 2.65 µM; GI50 [28]: 1.61 µM; growth, % of control at 10 µM [29]: 26.8%

Question: Which GI50 [1] does the source give for COc1ccc(/C(C#N)=C/c2ccc3c(c2)OCCO3)cc1 here?
Answer: 6.33 µM

Question: What about the growth, % of control at 10 µM [3] of the same compound?
Answer: 38%

Question: What about the growth, % of control at 10 µM (MCF7) of the same compound?
Answer: 24.4%

Question: And the growth, % of control at 10 µM (786-0)?
Answer: 80.2%

Question: What about the growth, % of control at 10 µM (SK-MEL-5 [4]) of the same compound?
Answer: 45%

Question: What about the GI50 (SK-MEL-5 [5]) of the same compound?
Answer: 3.54 µM

Question: And the GI50 [6]?
Answer: > 100 µM

Question: What about the growth, % of control at 10 µM [7] of the same compound?
Answer: 34.4%

Question: And the GI50 (MDA-MB-231)?
Answer: 69.3 µM

Question: What about the GI50 [8] of the same compound?
Answer: 10.6 µM

Question: What about the GI50 (U-251) of the same compound?
Answer: > 100 µM

Question: And the growth, % of control at 10 µM [9]?
Answer: 76.7%

Question: What about the GI50 [10] of the same compound?
Answer: 73.1 µM

Question: And the GI50 [11]?
Answer: > 100 µM

Question: What about the growth, % of control at 10 µM [12] of the same compound?
Answer: 77.3%

Question: And the growth, % of control at 10 µM [30]?
Answer: 89%

Question: What about the GI50 (NCI-H522) of the same compound?
Answer: > 100 µM

Question: And the GI50 (MDA-MB-435)?
Answer: 0.51 µM

Question: And the GI50 [13]?
Answer: 8.68 µM

Question: What about the GI50 [14] of the same compound?
Answer: 37.1 µM

Question: And the GI50 (SK-MEL-28)?
Answer: > 100 µM

Question: What about the GI50 [15] of the same compound?
Answer: 21.9 µM

Question: And the growth, % of control at 10 µM [16]?
Answer: 77.1%

Question: What about the growth, % of control at 10 µM [17] of the same compound?
Answer: 80.8%

Question: And the GI50 [18]?
Answer: > 100 µM

Question: What about the GI50 [19] of the same compound?
Answer: 4.45 µM

Question: And the GI50 [20]?
Answer: 7.78 µM

Question: What about the growth, % of control at 10 µM [21] of the same compound?
Answer: 70.9%

Question: What about the growth, % of control at 10 µM (ACHN) of the same compound?
Answer: 87.7%

Question: And the GI50 [22]?
Answer: > 100 µM

Question: And the growth, % of control at 10 µM (CCRF-CEM [23])?
Answer: 58.7%

Question: What about the GI50 (SK-MEL-2) of the same compound?
Answer: 36.8 µM

Question: And the growth, % of control at 10 µM (Malme-3M)?
Answer: 64.6%

Question: What about the GI50 (M14) of the same compound?
Answer: 3.87 µM

Question: What about the growth, % of control at 10 µM (SR) of the same compound?
Answer: -1.3%

Question: And the GI50 (CCRF-CEM [24])?
Answer: > 100 µM

Question: And the GI50 [25]?
Answer: > 100 µM

Question: And the growth, % of control at 10 µM [26]?
Answer: 81%

Question: And the growth, % of control at 10 µM [27]?
Answer: 43.4%

Question: What about the GI50 (A549) of the same compound?
Answer: 21.7 µM

Question: And the GI50 [28]?
Answer: > 100 µM

Question: What about the growth, % of control at 10 µM [29] of the same compound?
Answer: 32.2%
